Bioassay records deposited in PubChem BioAssay by several laboratories.
S1P3 antag = S1P3 (human) receptor antagonism. inhibition, % at 4.98 µM. 170,000 compounds, 0.27% hits. Q99500. AID 485. CHO S1P3 NFAT-BLA reporter, FRET fluorescence, antagonist mode;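 active = inhibition above the plate cutoff, the mean inhibition of test wells on that plate plus 3 SD, cut at about 28% in these data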;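 also: cells challenged with S1P at its EC80 of 0.8 µM; blue over green emission ratio from cleaved BLA substrate after 4 h stimulation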
Target sequence (Q99500 whole entry, looked up): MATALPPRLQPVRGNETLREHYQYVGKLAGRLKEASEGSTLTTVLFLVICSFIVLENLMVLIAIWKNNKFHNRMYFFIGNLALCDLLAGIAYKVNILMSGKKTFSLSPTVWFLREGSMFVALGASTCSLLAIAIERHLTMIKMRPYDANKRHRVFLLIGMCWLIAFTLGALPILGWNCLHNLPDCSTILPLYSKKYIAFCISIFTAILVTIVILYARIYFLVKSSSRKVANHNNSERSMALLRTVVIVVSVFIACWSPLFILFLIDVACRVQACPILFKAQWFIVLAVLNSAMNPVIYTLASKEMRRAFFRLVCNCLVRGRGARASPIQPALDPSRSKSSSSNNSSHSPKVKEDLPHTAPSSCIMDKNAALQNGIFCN
Mdm2 ligase inh = Mdm2 E3 ligase (human) inhibition; signal enhancement, % at 5 µM; cell-based MDM2 ubiquitination luciferase reporter, 2 h; 0 = plate control, 100 = twice control, blank-subtracted; Q00987; 210,000 compounds, 0.11% hits;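 active = signal enhancement of 30% or more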;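 also: luminescence tracks abundance of the self-degrading MDM2-luciferase fusion protein; higher signal means inhibition of MDM2 E3 ligase activity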
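test system = mammalian cells stably expressing self-ubiquitinating, self-degrading MDM2 E3–luciferase fusion | quantity = 2000 cells/well | incubation = cell settling 4 h, compound treatment 2 h, both 37 °C | signal = luminescence with SteadyLite reagent, 15 min at room temperature | evaluation = % enhancement relative to plate controls after blank subtraction | benchmarks = plate controls and plate blanks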
Hsp70 act = Hsp70 transcriptional activation, primary screen; HeLa Hsp70 promoter luciferase reporter, luminescence; scaled: vehicle 0, proteasome-inhibitor control 100%; 200,000 compounds, 0.04% hits; activation, % at 10 µM;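 active = activation above the mean across all tested compounds plus 3 SD, cutoff set per campaign, cut at about 5.5% in these data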
CHOP inh = CHOP inhibition in unfolded protein response; CHO-K1 CHOP-promoter luciferase, tunicamycin-induced, 15-18 h; inhibition, % at 10 µM; 220,000 compounds, 3.8% hits;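 active = compounds that reduced the stress-induced luciferase reporter signal by more than about 70% of percent inhibition, limit read from the data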
Hits are given with their value; – = inactive; · = no result given. A selection: hits, their analogues and other compounds. The true share with any hit is near 4%.

SMILES	S1P3 antag	Mdm2 ligase inh	Hsp70 act	CHOP inh
CC(C)NC(=S)NC(=O)/C=C/c1cccc2ccccc12	–	–	–	86
Cc1ccc2c(CC(=O)OC(C)C(=O)NCc3ccc4c(c3)OCO4)coc2c1 (configuration not stated)	–	–	–	–
Cc1nn(C)c(Cl)c1S(=O)(=O)N1CCC(CO)(CCc2ccccc2)CC1	–	–	–	–
Cc1cc(N2CC(C)OC(C)C2)nc(C(C)C)n1 (configuration not stated)	–	–	–	–
CCOC(=O)c1cc2c3ccccc3n(CC)c2nc1N	·	–	–	73
C=C(C)CNC(=S)NNC(=O)CCn1c2ccc(Cl)cc2c2cc(Cl)ccc21	–	–	–	–
Nc1c(C(=O)NCc2ccccc2)c2nc3ccccc3nc2n1CCCN1CCOCC1	–	–	–	102
COc1cc(/C=C2\C(C)=C(C#N)c3nc(N)c(C#N)c(C)c32)ccc1OCC(=O)O	–	–	·	–
O=C(CN1C(=O)S/C(=C/c2cc(Br)cs2)C1=O)N1CCOCC1	–	–	–	–
C=CCOc1cccc(CNc2cccc(C(=O)O)c2)c1	–	–	·	–
Cc1ccc2oc(=O)n(CCCOc3ccccc3C)c2c1	–	–	–	82
CC(=O)/C(=C/c1ccccc1)C(=O)Nc1ccccc1C	–	–	–	–
Cc1nn(S(=O)(=O)c2ccccc2)c(C)c1Sc1ccc([N+](=O)[O-])cc1	·	–	–	80
N/C(=N\OC(=O)c1ccc(Br)cc1)c1ccccc1	·	–	–	–
COc1cccc(/C=C2\N=C(SC)SC2=O)c1OC	–	–	–	–
Cc1cc(-n2c(C)cc(C(=O)CSc3ncnc4ccccc34)c2C)no1	·	–	–	70
CCC(C)NC(=O)C1CCN(S(=O)(=O)c2ccc(OC)cc2)CC1 (configuration not stated)	·	–	–	–
N/C(=N\OC(=O)c1ccccc1Cl)c1ccncc1	–	·	–	–
Cc1noc(-c2ccc(Cl)cc2)c1C(=O)O/N=C(\N)c1ccc(C(C)(C)C)cc1	–	–	·	80
COC(=O)c1cccc(Cn2cc([N+](=O)[O-])cn2)c1	–	–	–	–
O=C(Oc1cccc2cccnc12)c1cccc([N+](=O)[O-])c1	–	–	–	–
CCOC(=O)C1(CCCc2ccccc2)CCN(C(=O)CCN2CCCCC2=O)CC1	–	–	–	–
Cc1cc(C)cc(NC(=O)Nc2ccc(-n3ccc(C(F)(F)F)n3)cc2)c1	–	–	·	83
O=C(NNS(=O)(=O)c1ccc2ccccc2c1)c1cc(-c2ccccn2)nc2ccccc12	–	–	–	–
O=C1Nc2ccccc2/C1=C\c1cccn1-c1ccc(OC(F)(F)F)cc1	·	–	–	93
SMILES	S1P3 antag	Mdm2 ligase inh	Hsp70 act	CHOP inh
O=c1cc(N2CCCCC2)c(-c2ccccc2)nn1Cc1ccccc1Cl	·	–	–	90
CC(=O)NC1=NC(=O)/C(=C/c2cn(C(C)=O)nc2-c2ccccc2)S1	–	–	–	73
COc1ccc2nc(/N=C(\N)NC(=O)N3c4ccccc4Sc4ccccc43)nc(C)c2c1	–	–	–	77
Cc1ccc(NC(=O)c2cc(C)n(-c3ccccc3)c2C)cc1	–	–	–	72
CSc1nc(C)cc(SCC(=O)Nc2ccccc2)n1	·	–	–	–
C/C=C/C(=O)N(CC)c1ccccc1C	–	·	–	–
Cc1ccccc1OCC(O)Cn1c2ccccc2c2ccccc21 (configuration not stated)	·	–	–	90
CC12CCC(C/C1=N/NC(=O)Nc1ccccc1)C2(C)C (configuration not stated)	–	–	–	90
COc1ccc(C(=O)NC(=S)NC(C)C)cc1Br	·	–	–	–
O=C(Nc1ccc(F)cc1)c1nc[nH]c1C(=O)Nc1ccccc1[N+](=O)[O-]	–	–	–	87
CCOc1ccc(NC(=O)/C(C#N)=C/c2ccc(N3CCCC3)c(C)c2)cc1	–	–	–	101
Cc1ccc(-c2nc3ccccc3o2)cc1NC(=O)c1ccc2c(c1)OCO2	–	–	–	86.6
Cc1cccc(Nc2ncnc3ccc(Br)cc23)c1	–	–	–	–
Cc1cc(S(=O)(=O)NCC(c2ccccc2)c2ccccc2)ccc1-n1cnnn1	·	–	–	70
